Five compounds from ChEMBL document CHEMBL1828545, “Synthesis and characterization of novel PUFA esters exhibiting potential anticancer activities: an in vitro study” (Eur J Med Chem, 2011) can be followed below.

The source made the active and inactive calls. The rule behind the calls is not given here.

Data set [1] deals with HepG2. The experiment in a line: Cytotoxicity against human HepG2 cells after 94 hrs by MTT assay. The conditions noted are these: HepG2, 94 h. Type of data set: functional, cell-based. In a few lines: (§1)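 Cells seeded at 5 x 10^5 cells/200 µl/well in 96-well plates, grown in medium with 5% FCS. After 24 h, compounds added at 0–15 µM, with ethanol as vehicle control. Incubated 94 h, then medium replaced. MTT (5 mg/ml) added for 2-3 h at 37 °C and dissolved in DMSO. A620 read in triplicate wells. IC50 taken from the concentration giving 50% loss of viability.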

Data set [2] concerns MDA-MB-361. Kind of data set: Cytotoxicity against human MDA-MB-361 cells after 94 hrs by MTT assay. The class given is functional, cell-based. The conditions noted are these: MDA-MB-361, 94 h. In a few lines:
as §1

Data set [3] has as its system SK-MEL-1. The experiment in a line: Cytotoxicity against human SK-MEL-1 cells after 94 hrs by MTT assay. The class given is functional, cell-based. As to conditions: for IC50: SK-MEL-1, 94 h. In a few lines: as §1
The test system of data set [4] is A549. Kind of data set: Cytotoxicity against human A549 cells after 94 hrs by MTT assay. The conditions noted are these: for IC50: A549, 94 h. Type of data set: functional, cell-based. In a few lines: as §1
Data set [5] relates to HL-60. Kind of data set: Cytotoxicity against human HL60 cells after 94 hrs by MTT assay. Type of data set: functional, cell-based. As to conditions: for IC50: HL-60, 94 h. Put shortly: as §1
The test system of data set [6] is HFL1. The experiment in a line: Cytotoxicity against human HFL1 cells after 94 hrs by MTT assay. As to conditions: hfl1, 94 h. Type of data set: cell-based. In a few lines:
as §1

In data set [7] the test system is MDA-MB-361. Kind of data set: Modulation of lipid peroxidation in human MDA-MB-361 cells assessed as malondialdehyde production assessed per 10^6 cells at 25 to 100 uM after 24 hrs by thiobarbituric acid assay. Type of data set: functional. In a few lines: (§2)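 Cells exposed for 24 h to vehicle or to 25, 50 or 100 µM compound. Malondialdehyde measured spectrophotometrically by thiobarbituric acid assay and expressed as nmol MDA per 10^6 cells. Means ± SD of five experiments.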

Data set [8] deals with MDA-MB-361. The experiment in a line: Induction of apoptosis in human MDA-MB-361 cells assessed as upregulation of cytochrome c expression at 15 uM after 24 hrs by Western blotting. The class given is functional. In a few lines: (§3)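 Cells (1 × 10^7/well) grown 24 h in serum-free medium at 37 °C, then treated 24 h, with ethanol as control. Harvested by trypsin and lysed in TNN buffer (50 mM Tris-HCl pH 7.4, NP-40, protease inhibitors). Cytosolic fraction taken from a 10,000 g spin. Protein measured by BCA and equal amounts run on 10% SDS-PAGE. Blotted to nitrocellulose, probed with monoclonal antibodies plus a β-actin reprobe, detected by ECL. Densitometry as mean of triplicates.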

The subject of data set [9] is MDA-MB-361. The experiment in a line: Induction of apoptosis in human MDA-MB-361 cells assessed as upregulation of caspase 3 expression at 15 uM after 24 hrs by Western blotting. The class given is functional. Put shortly:
as §3

In data set [10] the test system is HepG2. Kind of data set: Modulation of lipid peroxidation in human HepG2 cells assessed as malondialdehyde production after 24 hrs by thiobarbituric acid assay. Type of data set: functional, cell-based. Put shortly: as §2
Data set [11] has as its system HepG2. Kind of data set: Induction of apoptosis in human HepG2 cells assessed as upregulation of cytochrome c expression at 15 uM after 24 hrs by Western blotting. Type of data set: functional. In a few lines: as §3
Data set [12] relates to HepG2. The experiment in a line: Induction of apoptosis in human HepG2 cells assessed as upregulation of caspase 3 expression at 15 uM after 24 hrs by Western blotting. The class given is functional, cell-based. Put shortly: as §3

With `CCCCC/C=C\C/C=C\CCCCCCCC(=O)Oc1ccc(C(C)C)cc1C(C)C`, the results for the concentration for half-maximal inhibition (IC50) in data set [1], in data set [2] and in data set [3] were 4.1 µM, 3.2 µM and 4.9 µM, respectively. Besides, the “growth inhibition (GI)” value in data set [4] and in data set [5] was “Active” throughout. In addition, the Activity result is on record as “Non-toxic” in data set [6], 0.25 nmol in data set [7], 35.2% in [8] and 32.6% in [9].
For the compound `CCCCC/C=C\C/C=C\C/C=C\C/C=C\CCCC(=O)Oc1ccc(C(C)C)cc1C(C)C`, the half-maximal inhibitory concentration (IC50) in data set [1] worked out at 3.7 µM; in data set [2], 7.5 µM; in [4], 5.3 µM; in [5] it was 4.4 µM. The “growth inhibition (GI)” value in [3] was “Active”. The Activity result was “Toxic” in data set [6], “Dose-dependent effect” in [10] and 24.7% in data set [11]. In addition, in data set [12], the result was inactive.
As to `COc1cccc2c1C(=O)c1c(O)c3c(c(O)c1C2=O)C[C@@](O)(C(=O)CO)C[C@@H]3O[C@H]1C[C@H](N)[C@H](O)[C@H](C)O1` [DOXORUBICIN], the half-maximal inhibitory concentration (IC50) in data set [1] was found to be 2.17 µM; in data set [2], 2.03 µM; in data set [3], 3.09 µM; in data set [4] it was 3.6 µM; in data set [5], 3.14 µM. Moreover, in data set [6], the Activity entry is given as “Non-toxic”.
Turning to `CCCCC/C=C\C/C=C\C/C=C\C/C=C\CCCC(=O)Oc1c(C(C)C)cccc1C(C)C`, the IC50 in [1] was 3.1 µM; in data set [2], 7.21 µM; in data set [4], 4.6 µM; in [5] it was 3.9 µM. For the same compound, in data set [3], the “growth inhibition (GI)” value was “Active”. For the same compound, the results for the Activity entry in [10] and in [11] were “Dose-dependent effect” and 24.2%, respectively. The result in [12] was inactive.
Regarding `CCCCC/C=C\C/C=C\CCCCCCCC(=O)Oc1c(C(C)C)cccc1C(C)C`, the IC50 in data set [1] was determined as 3.3 µM; in data set [2], 2.76 µM; in data set [3], 4.1 µM. Further, the “growth inhibition (GI)” value in data set [4] and in data set [5] was “Active” in each case. For the same compound, the Activity result in [6] is given as “Non-toxic”; in data set [7] it was 0.25 nmol; in data set [8], 36.6%; in data set [9] it was 33.7%.
